Test results published in ChEMBL document CHEMBL1132206, “Design, synthesis, and in vitro activity of catamphiphilic reverters of multidrug resistance: discovery of a selective, highly efficacious chemosensitizer with potency in the nanomolar range” (J Med Chem, 1999).
Activity calls are given as the source filed them. The rule behind the calls is not given here.

Experiments:
Cavia porcellus [1] = species on record: Cavia porcellus; assay: Potency expressed as EC30 for the negative chronotropic activity; 'i' means Inactive; format: functional
Cavia porcellus [2] = species on record: Cavia porcellus; assay: Decrease in atrial rate of the right atrium of guinea pig expressed as the negative chronotropy.; parameters: concentration or dose not given beside the values
Cavia porcellus [3] = species on record: Cavia porcellus; assay: Potency expressed as IC50 for the vasorelaxant activity; 'i' means inactive.; format: functional
Cavia porcellus [4] = species on record: Cavia porcellus; assay: Decrease in developed tension of the left atrium of guinea pig expressed as the negative inotropy.; format: functional, Cardiac atrium; parameters: concentration or dose not given beside the values
Outline: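 Isolated guinea pig left atrium, electrically driven at 1 Hz. Read-out is the fall in developed tension at 5 × 10^-5 M, given as percent change from control (n = 5-6).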

Cavia porcellus [5] = species on record: Cavia porcellus; assay: Potency expressed as EC50 for the negative inotropic activity.; format: functional
K562 [6] = assay: percentage of the dead cells of K-562 cells was determined for the concentration of 1 uM of the compound.; format: ADME, cell-based; settings: human, k562, 1 µM
Outline: (§1)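 Doxorubicin-resistant K 562 cells were exposed to compound at 1 µM, and viability was scored by trypan blue exclusion. Dead cells above 20% counted as toxic.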

Cavia porcellus [7] = species on record: Cavia porcellus; assay: Percent inhibition of calcium-induced contraction on K+ depolarized guinea pig aortic strip.; format: functional, Aorta; parameters: concentration or dose not given beside the values
K562 [8] = assay: The efficacy in reverting MDR was evaluated on erythroleukemia K-562 cell line.; format: functional, Homo sapiens
Outline: (§2)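 Doxorubicin-resistant and sensitive K 562 cells in exponential growth were used in pH 7.25 HEPES buffer at 37 °C in quartz cuvettes. Pirarubicin uptake was followed as the fall in fluorescence at 590 nm (ex 480 nm). Steady-state nuclear pirarubicin was measured across a range of inhibitor concentrations. α = (CnRi − CnRo)/(CnS − CnRo); αmax is the maximal α, and [i]0.5 is the concentration giving α = 0.5 (mean ± SEM).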

K562 [9] = assay: Potency that causes a half maximal increase in nuclear concentration of pirarubicin.; format: functional, Homo sapiens
K562 [10] = assay: The efficacy in reverting MDR was evaluated on human erythroleukemia K-562 cell line; format: functional; outline: as §2
Cavia porcellus [11] = species on record: Cavia porcellus; assay: Potency expressed as EC50 for the negative inotropic activity; 'i' means Inactive; format: functional
Cavia porcellus [12] = species on record: Cavia porcellus; assay: Potency expressed as EC30 for the negative chronotropic activity.; format: functional
K562 [13] = assay: Percentage of the dead cells of K-562 cells was determined for the compound; format: ADME, cell-based; settings: human; outline: as §1

Q: Which EC30 (Cavia porcellus [1]) does the source give for `COc1ccc(C(C#N)(CCCNCc2cc3ccccc3c3ccccc23)C(C)C)cc1OC.Cl` (stereo not drawn) here?
A: Its EC30 is “inactive”.

Q: And the Activity (Cavia porcellus [2])?
A: Its Activity is 43%.

Q: And the IC50 (Cavia porcellus [3])?
A: The IC50 was “Inactive”.

Q: And the Activity (Cavia porcellus [4])?
A: The Activity was 65%.

Q: What about the EC50 (Cavia porcellus [5]) of the same compound?
A: Its EC50 is 1.13 µM.

Q: What about the Dead cells (K562 [6]) of the same compound?
A: Its Dead cells is 100%.

Q: And the Activity (Cavia porcellus [7])?
A: The Activity was 19%.

Q: Which EC30 (Cavia porcellus [1]) does the source give for `CN(CCCC(C#N)(c1ccccc1)c1ccccc1)Cc1c2ccccc2cc2ccccc12.Cl` here?
A: The EC30 was “inactive”.

Q: And the Activity (Cavia porcellus [2])?
A: The Activity was 22%.

Q: And the IC50 (Cavia porcellus [3])?
A: Its IC50 is “Inactive”.

Q: And the Activity (Cavia porcellus [4])?
A: Its Activity is 70%.

Q: What about the Alpha max (K562 [8]) of the same compound?
A: The Alpha max was 0.8.

Q: And the Potency (K562 [9])?
A: Its Potency is 2.1 µM.

Q: What about the EC50 (Cavia porcellus [5]) of the same compound?
A: Its EC50 is 0.89 µM.

Q: What about the Dead cells (K562 [6]) of the same compound?
A: Its Dead cells is 0%.

Q: What about the Activity (Cavia porcellus [7]) of the same compound?
A: The Activity was 10%.

Q: What does the source list for `COc1ccc(C(C#N)(CCCNC2c3ccccc3-c3ccccc32)C(C)C)cc1OC.Cl` (stereo not drawn)?
A: Alpha max (K562 [10]): 0.8; Activity (Cavia porcellus [2]): 74%; IC50 (Cavia porcellus [3]): Inactive; Activity (Cavia porcellus [4]): 33%; EC50 (Cavia porcellus [11]): Not Active; EC30 (Cavia porcellus [12]): 0.65 µM; Potency (K562 [9]): 0.25 µM; Activity (Cavia porcellus [7]): 46%; Dead cells (K562 [13]): 0%

Q: For `Cl.N#CC(CCCNCC(c1ccccc1)c1ccccc1)(c1ccccc1)c1ccccc1`, which Activity (Cavia porcellus [2]) is on record?
A: The Activity was 82%.

Q: And the IC50 (Cavia porcellus [3])?
A: The IC50 was “Inactive”.

Q: And the Activity (Cavia porcellus [4])?
A: The Activity was 75%.

Q: What about the EC30 (Cavia porcellus [12]) of the same compound?
A: The EC30 was 1.16 µM.

Q: What about the EC50 (Cavia porcellus [5]) of the same compound?
A: Its EC50 is 2.15 µM.

Q: What about the Dead cells (K562 [6]) of the same compound?
A: Its Dead cells is 40%.

Q: What about the Activity (Cavia porcellus [7]) of the same compound?
A: Its Activity is 19%.

Q: For `COc1ccc(C(C#N)(CC#CCN(C)C2c3ccccc3-c3ccccc32)C(C)C)cc1OC.Cl` (stereo not drawn), which EC30 (Cavia porcellus [1]) is on record?
A: Its EC30 is “inactive”.

Q: And the Alpha max (K562 [10])?
A: Its Alpha max is 0.9.

Q: And the Activity (Cavia porcellus [2])?
A: Its Activity is 24%.

Q: What about the IC50 (Cavia porcellus [3]) of the same compound?
A: The IC50 was “Inactive”.

Q: What about the Activity (Cavia porcellus [4]) of the same compound?
A: The Activity was 71%.

Q: And the Potency (K562 [9])?
A: Its Potency is 0.5 µM.

Q: What about the EC50 (Cavia porcellus [5]) of the same compound?
A: The EC50 was 0.35 µM.

Q: And the Activity (Cavia porcellus [7])?
A: Its Activity is 6%.

Q: What about the Dead cells (K562 [13]) of the same compound?
A: Its Dead cells is 0%.

Q: For `COc1ccc(C(C#N)(CC#CCNC(c2ccccc2)c2ccccc2)C(C)C)cc1OC.Cl` (stereo not drawn), which EC30 (Cavia porcellus [1]) is on record?
A: Its EC30 is “inactive”.

Q: What about the Alpha max (K562 [10]) of the same compound?
A: The Alpha max was 0.6.

Q: What about the Activity (Cavia porcellus [2]) of the same compound?
A: Its Activity is 24%.

Q: What about the IC50 (Cavia porcellus [3]) of the same compound?
A: Its IC50 is “Inactive”.

Q: What about the Activity (Cavia porcellus [4]) of the same compound?
A: Its Activity is 69%.

Q: And the Potency (K562 [9])?
A: The Potency was 0.5 µM.

Q: What about the EC50 (Cavia porcellus [5]) of the same compound?
A: Its EC50 is 1.54 µM.

Q: What about the Activity (Cavia porcellus [7]) of the same compound?
A: The Activity was 23%.

Q: What about the Dead cells (K562 [13]) of the same compound?
A: Its Dead cells is 6%.

Q: With `Cl.N#CC(CCCNCc1cc2ccccc2c2ccccc12)(c1ccccc1)c1ccccc1` as the compound, how does the EC30 (Cavia porcellus [1]) read?
A: The EC30 was “inactive”.

Q: What about the Activity (Cavia porcellus [2]) of the same compound?
A: The Activity was 38%.

Q: And the IC50 (Cavia porcellus [3])?
A: The IC50 was “Inactive”.

Q: What about the Activity (Cavia porcellus [4]) of the same compound?
A: The Activity was 61%.

Q: What about the EC50 (Cavia porcellus [5]) of the same compound?
A: The EC50 was 2.11 µM.

Q: What about the Dead cells (K562 [6]) of the same compound?
A: The Dead cells was 100%.

Q: What about the Activity (Cavia porcellus [7]) of the same compound?
A: The Activity was 3%.

Q: Which EC30 (Cavia porcellus [1]) does the source give for `COc1ccc(C(C#N)(CC#CCN(C)CC2c3ccccc3-c3ccccc32)C(C)C)cc1OC.Cl` (stereo not drawn) here?
A: Its EC30 is “inactive”.

Q: And the Activity (Cavia porcellus [2])?
A: The Activity was 25%.

Q: What about the IC50 (Cavia porcellus [3]) of the same compound?
A: Its IC50 is “Inactive”.

Q: And the Activity (Cavia porcellus [4])?
A: The Activity was 78%.

Q: What about the EC50 (Cavia porcellus [5]) of the same compound?
A: Its EC50 is 1.11 µM.

Q: What about the Activity (Cavia porcellus [7]) of the same compound?
A: The Activity was 12%.

Q: What about the Dead cells (K562 [13]) of the same compound?
A: Its Dead cells is 30%.

Q: Which EC30 (Cavia porcellus [1]) does the source give for `COc1ccc(C(C#N)(CC#CCNCc2cc3ccccc3c3ccccc23)C(C)C)cc1OC.Cl` (stereo not drawn) here?
A: The EC30 was “inactive”.

Q: And the Activity (Cavia porcellus [2])?
A: The Activity was 31%.

Q: What about the IC50 (Cavia porcellus [3]) of the same compound?
A: The IC50 was “Inactive”.

Q: What about the Activity (Cavia porcellus [4]) of the same compound?
A: The Activity was 88%.

Q: What about the Alpha max (K562 [8]) of the same compound?
A: Its Alpha max is 0.5.

Q: And the Potency (K562 [9])?
A: The Potency was 0.5 µM.

Q: What about the EC50 (Cavia porcellus [5]) of the same compound?
A: Its EC50 is 1.29 µM.

Q: And the Dead cells (K562 [6])?
A: Its Dead cells is 20%.

Q: What about the Activity (Cavia porcellus [7]) of the same compound?
A: Its Activity is 10%.

Q: What does the source list for `COc1ccc(C(C#N)(CC#CCNCc2c3ccccc3cc3ccccc23)C(C)C)cc1OC.Cl` (stereo not drawn)?
A: EC30 (Cavia porcellus [1]): inactive; Activity (Cavia porcellus [2]): 34%; IC50 (Cavia porcellus [3]): Inactive; Activity (Cavia porcellus [4]): 74%; Alpha max (K562 [8]): 0.7; Potency (K562 [9]): 2 µM; EC50 (Cavia porcellus [5]): 1.04 µM; Dead cells (K562 [6]): 15%; Activity (Cavia porcellus [7]): 12%

Q: For `COc1ccc(C(C#N)(CCCN(C)CC2c3ccccc3-c3ccccc32)C(C)C)cc1OC.Cl` (stereo not drawn), which EC30 (Cavia porcellus [1]) is on record?
A: Its EC30 is “inactive”.

Q: And the Alpha max (K562 [10])?
A: Its Alpha max is 0.5.

Q: And the Activity (Cavia porcellus [2])?
A: The Activity was 31%.

Q: And the IC50 (Cavia porcellus [3])?
A: The IC50 was “Inactive”.

Q: What about the Activity (Cavia porcellus [4]) of the same compound?
A: Its Activity is 75%.

Q: And the Potency (K562 [9])?
A: Its Potency is 2.2 µM.

Q: What about the EC50 (Cavia porcellus [5]) of the same compound?
A: The EC50 was 1.01 µM.

Q: And the Activity (Cavia porcellus [7])?
A: The Activity was 11%.

Q: What about the Dead cells (K562 [13]) of the same compound?
A: Its Dead cells is 3%.

Q: With `Cl.N#CC(CCCNC1c2ccccc2-c2ccccc21)(c1ccccc1)c1ccccc1` as the compound, how does the Alpha max (K562 [10]) read?
A: The Alpha max was 0.8.

Q: And the Activity (Cavia porcellus [2])?
A: The Activity was 57%.

Q: What about the IC50 (Cavia porcellus [3]) of the same compound?
A: Its IC50 is “Inactive”.

Q: And the Activity (Cavia porcellus [4])?
A: Its Activity is 67%.

Q: And the EC30 (Cavia porcellus [12])?
A: Its EC30 is 0.31 µM.

Q: And the Potency (K562 [9])?
A: The Potency was 0.3 µM.

Q: What about the EC50 (Cavia porcellus [5]) of the same compound?
A: The EC50 was 1.81 µM.

Q: What about the Activity (Cavia porcellus [7]) of the same compound?
A: The Activity was 37%.

Q: And the Dead cells (K562 [13])?
A: Its Dead cells is 0%.

Q: With `COc1ccc(C(C#N)(CCCNCC(c2ccccc2)c2ccccc2)C(C)C)cc1OC.Cl` (stereo not drawn) as the compound, how does the Alpha max (K562 [10]) read?
A: Its Alpha max is 0.7.

Q: And the Activity (Cavia porcellus [2])?
A: Its Activity is 74%.

Q: And the IC50 (Cavia porcellus [3])?
A: Its IC50 is “Inactive”.

Q: And the Activity (Cavia porcellus [4])?
A: Its Activity is 89%.

Q: And the EC30 (Cavia porcellus [12])?
A: The EC30 was 0.54 µM.

Q: And the Potency (K562 [9])?
A: Its Potency is 0.25 µM.

Q: What about the EC50 (Cavia porcellus [5]) of the same compound?
A: Its EC50 is 0.83 µM.

Q: What about the Activity (Cavia porcellus [7]) of the same compound?
A: The Activity was 37%.

Q: What about the Dead cells (K562 [13]) of the same compound?
A: The Dead cells was 5%.

Q: With `Cl.N#CC(CCCNC1c2ccccc2CCc2ccccc21)(c1ccccc1)c1ccccc1` as the compound, how does the EC30 (Cavia porcellus [1]) read?
A: Its EC30 is “inactive”.

Q: And the Alpha max (K562 [10])?
A: The Alpha max was 0.5.

Q: What about the Activity (Cavia porcellus [2]) of the same compound?
A: The Activity was 5%.

Q: What about the IC50 (Cavia porcellus [3]) of the same compound?
A: The IC50 was “Inactive”.

Q: And the Activity (Cavia porcellus [4])?
A: The Activity was 80%.

Q: What about the Potency (K562 [9]) of the same compound?
A: The Potency was 0.5 µM.

Q: And the EC50 (Cavia porcellus [5])?
A: The EC50 was 0.64 µM.

Q: What about the Activity (Cavia porcellus [7]) of the same compound?
A: The Activity was 5%.

Q: What about the Dead cells (K562 [13]) of the same compound?
A: Its Dead cells is 3%.
